Measurements: PubChem BioAssay AID623881 (Johns Hopkins Ion Channel Center, 2012)
pIC50: −log10 of the molar value. “And” between values parts separate entries of the source, which are not always exact repeats. Equal values may be shown once. The source made the active and inactive calls.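 Rule for the calls: active = peak Kir2.1 potassium channel inhibition over 30% at one or more doses, plus a fitted dose response curve; inactive = no inhibition at any dose, or no curve fitted.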

Biological target: Inward rectifier potassium channel 2 (Mus musculus) (UniProt P35561)
Sequence (P35561 whole entry, looked up): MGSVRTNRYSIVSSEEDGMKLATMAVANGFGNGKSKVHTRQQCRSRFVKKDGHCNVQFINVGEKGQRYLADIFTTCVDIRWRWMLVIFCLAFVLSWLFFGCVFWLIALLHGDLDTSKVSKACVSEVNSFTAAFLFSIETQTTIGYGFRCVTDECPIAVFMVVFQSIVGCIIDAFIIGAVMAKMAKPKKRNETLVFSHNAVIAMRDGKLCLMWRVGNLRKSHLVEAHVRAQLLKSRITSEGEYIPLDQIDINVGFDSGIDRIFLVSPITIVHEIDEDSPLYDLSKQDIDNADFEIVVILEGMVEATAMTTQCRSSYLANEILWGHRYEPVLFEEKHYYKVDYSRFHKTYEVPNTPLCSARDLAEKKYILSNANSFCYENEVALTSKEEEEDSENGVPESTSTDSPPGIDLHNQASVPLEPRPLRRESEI
Assay: off-target blockade of inward rectifier Kir2.1 – cell-based, FluxOR thallium flux, CRC round 4, selectivity assay for KCNK9 inhibitor project, SAR follow-up (AID 623881)
Details: Kir2.1-expressing cells, FluxOR thallium flux fluorescence; for thallium flux ratio, lower = inhibition: at 30 µM (top of the series)
How it was run: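 test system = HEK293 cells stably expressing the Kir2.1 inward rectifier channel | reagent = Tl+/K+ stimulus (5x stock K2SO4 plus Tl2SO4) | dosing = 10 concentrations per compound | timing = 90 min dye load, 20 min compound, room temperature | technique = kinetic FluxOR thallium-dye fluorescence | read-out basis = baseline-normalized max-minus-min fluorescence, fitted for IC50 and Hill slope | repeats = ≥2 replicates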

CC(C1CC2CCC1C2)n1c(-c2ccco2)nn(CCc2ccncc2)c1=S (stereo not given)
thallium flux ratio, lower = inhibition: inactive

CCCC(=O)C1CCN(c2ncnc3c2CN(C(=O)c2ccc(-c4ccccc4)cc2)CC3)CC1
thallium flux ratio, lower = inhibition: inactive

C[C@H](C1CCCCC1)n1c(-c2ccccc2F)n[nH]c1=S
thallium flux ratio, lower = inhibition: inactive

CC(C1CC2CCC1C2)n1c(N)nnc1-c1ccco1 (stereo not given)
thallium flux ratio, lower = inhibition: inactive

CC(C1CC2CCC1C2)n1c(SCCc2cccc(O)c2)nnc1-c1ccco1 (stereo not given)
pIC50: 4.94

C[C@H]([C@@H]1CC2CC[C@H]1C2)n1c(-c2ccccc2F)n[nH]c1=S
thallium flux ratio, lower = inhibition: inactive

C[C@@H]([C@@H]1CC2CC[C@H]1C2)n1c(-c2ccsc2)n[nH]c1=S
pIC50: 4.63 and 4.60

CC(C1C[C@H]2CCC1C2)n1c(-c2ccsc2)n[nH]c1=S (stereo not given in full)
pIC50: 4.64

C[C@H]([C@@H]1CC2CC[C@H]1C2)n1c(-c2ccsc2)n[nH]c1=S
thallium flux ratio, lower = inhibition: inactive

CC(C1CC2CCC1C2)n1c(SCC(=O)N2CCN(C)CC2)nnc1-c1ccco1 (stereo not given)
thallium flux ratio, lower = inhibition: inactive

COc1cccc(-c2n[nH]c(=S)n2[C@H](C)[C@@H]2CC3CC[C@H]2C3)c1
thallium flux ratio, lower = inhibition: inactive

COc1cccc(CCSc2nnc(-c3ccco3)n2C(C)C2CC3CCC2C3)c1 (stereo not given)
pIC50: 5.04

COc1cccc(-c2nnc(SSc3nnc(-c4cccc(OC)c4)n3C(C)C3CC4CCC3C4)n2C(C)C2CC3CCC2C3)c1 (stereo not given)
thallium flux ratio, lower = inhibition: inactive

CC([C@@H]1CC2CC[C@H]1C2)n1c(-c2ccsc2)n[nH]c1=S (stereo not given in full)
thallium flux ratio, lower = inhibition: inactive

CC(C1CC2CCC1C2)n1c(SCCN2CCOCC2)nnc1-c1ccco1 (stereo not given)
thallium flux ratio, lower = inhibition: inactive

CC(C1CCN(C)CC1)n1c(-c2ccco2)n[nH]c1=S (stereo not given)
thallium flux ratio, lower = inhibition: inactive

COc1ccc(NC(=O)CSc2nnc(-c3ccco3)n2C(C)C2CC3CCC2C3)cc1OC (stereo not given)
thallium flux ratio, lower = inhibition: inactive

CC(C1CC2CCC1C2)n1c(SCCc2ccccn2)nnc1-c1ccco1 (stereo not given)
pIC50: 4.81

C[C@@H]([C@@H]1CC2CC[C@H]1C2)n1c(-c2ccco2)n[nH]c1=S
thallium flux ratio, lower = inhibition: inactive

C[C@H]([C@@H]1CC2CC[C@H]1C2)n1c(-c2ccco2)n[nH]c1=S
thallium flux ratio, lower = inhibition: inactive

COc1cccc(-c2n[nH]c(=S)n2[C@H](C)C2CCCCC2)c1
thallium flux ratio, lower = inhibition: inactive

COc1ccc(CC(=O)NCc2ccccc2-c2ccccc2C(=O)NCc2ccc(F)cc2F)cc1
thallium flux ratio, lower = inhibition: inactive

COc1ccc(C(=O)CCSc2nnc(-c3ccco3)n2C(C)C2CC3CCC2C3)cc1OC (stereo not given)
thallium flux ratio, lower = inhibition: inactive

C[C@H](C1CCCCC1)n1c(-c2ccsc2)n[nH]c1=S
thallium flux ratio, lower = inhibition: inactive

COc1ccc(CSc2nnc(-c3ccco3)n2C(C)C2CC3CCC2C3)cc1OC (stereo not given)
pIC50: 4.73
